Data: ChEMBL document CHEMBL5512625, “Design, synthesis, and biological evaluation of first-in-class indomethacin-based PROTACs degrading SARS-CoV-2 main protease and with broad-spectrum antiviral activity” (Eur J Med Chem, 2024)
Values after ≈ are worked out from the molar mass of the structure shown. Active and inactive are the calls of the source. No cut-off for these calls is given here.

Tests used:
[1] = Cytotoxicity against African green monkey Vero cells assessed as reduction in cell viability incubated for 72 hrs by MTT assay; type: toxicity, cell-based; details: chlorocebus sabaeus
SARS-CoV-2 [2] = experiment: Antiviral activity against SARS CoV-2 NL/2020 infected in African green monkey Vero E6 cells incubated for 3 days by plaque reduction assay; type: functional, organism-based; details: Severe acute respiratory syndrome coronavirus 2, NL/2020, Vero C1008, 72 h
[3] = Cytotoxicity against human MRC5 cells assessed as reduction in cell viability incubated for 72 hrs by MTT assay; type: toxicity, cell-based
Human coronavirus OC43 = experiment: Antiviral activity against HCoV-OC43 infected in human MRC5 cells incubated for 3 days by plaque reduction assay; type: functional, organism-based; details: Betacoronavirus 1, MRC5, 72 h
Human coronavirus 229E = experiment: Antiviral activity against HCoV-229E infected in human MRC5 cells incubated for 3 days by plaque reduction assay; type: functional, organism-based; details: MRC5, 72 h
HEK-293T = experiment: Downregulation of PGES-2 level in HEK293T cells at 25 uM incubated for 2 to 8 hrs by Western blot analysis; type: functional, cell-based; details: Homo sapiens, time 2-8 hrs
Summary of the method: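 Uninfected 293T cells treated at 25 µM or with 0.1% DMSO and harvested at several times after treatment. Western blot with anti-PGES-2 antibody; β-actin as loading control.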

Vero C1008 [4] = experiment: Downregulation of PGES-2 level in African green monkey Vero E6 cells infected with SARS CoV-2 at 25 uM pre-infected for 90 mins followed by removal of viral inoculum and subsequent addition of compound measured after 24 hrs post-infection; type: functional, cell-based; details: Chlorocebus sabaeus, time 1350.0 min
MRC5 [5] = experiment: Downregulation of PGES-2 level in human MRC5 cells infected with HCoV-OC43 at 25 uM pre-infected for 90 mins followed by removal of viral inoculum and subsequent addition of compound measured after 48 hrs post-infection; type: functional, cell-based; details: time 2790.0 min
Summary of the method: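 MRC-5 cells infected with HCoV-OC43 for 90 min at 37 °C; inoculum removed, then treated at 25 µM or with 0.1% DMSO. Whole-cell lysates collected 48 h p.i. and blotted for PGES-2, normalised to β-actin.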

MRC5 [6] = experiment: Downregulation of PGES-2 level in human MRC5 cells infected with HCoV-229E at 25 uM pre-infected for 90 mins followed by removal of viral inoculum and subsequent addition of compound measured after 24 hrs post-infection; type: functional, cell-based; details: time 1350.0 min
SARS-CoV-2 [7] = experiment: Antiviral activity against SARS CoV-2 infected in human Calu-3 cells measured after 36 hrs; type: functional, organism-based; details: Severe acute respiratory syndrome coronavirus 2, Calu-3, 36 h
[8] = Cytotoxicity against human Calu-3 cells incubated for 72 hrs by MTT assay; type: toxicity, cell-based
[9] = molecular target: von Hippel-Lindau disease tumor suppressor-SARS-Cov-2 polyprotein (Severe acute respiratory syndrome coronavirus 2, UniProt P40337+P0DTD1); experiment: PROTAC activity at human VHL/virus-expressed MPro in human Calu-3 cells infected with SARS CoV-2 assessed as protein degradation incubated for 48 hrs by Western blot analysis; type: cell-based
[10] = Kinetic solubility in universal buffer incubated for 90 mins by microplate shaker method; type: physicochemical; details: for Kinetic_solubility: buffer, 1.5 h, BLD = below limit of detection; for solubility kinetic at 1.5 h: universal buffer, read-out: Kinetic_solubility
Summary of the method: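 Universal buffer (45 mM each ethanolamine, NaH2PO4 and sodium acetate) at pH 7.4; compound at 100 µM final, 5% DMSO. Shaken 90 min at 25 °C, vacuum-filtered, filtrate diluted with ACN/DMSO. UV absorbance at λmax quantified against an external calibration curve (3.13–100 µM); result corrected by ×1.25.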

[11] = Chemical stability of compound in DMEM at pH 7.4 assessed as compound remaining at 1 uM measured after 24 hrs by LC-MS analysis; type: physicochemical; details: read-out: Stability
Summary of the method: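 Compound at 1 and 10 µM (0.1% DMSO) incubated at 37 °C in DMEM pH 7.4 with 10% FBS and penicillin/streptomycin. Samples at 0 and 24 h, quenched in cold acetonitrile with labetalol internal standard, analysed by LC-MS/MS; duplicates.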

[12] = Metabolic stability in human liver microsomes assessed as half life measured upto 60 mins by LC/MS-MS analysis; type: ADME, Microsome
Summary of the method: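 Compound at 10 µM (0.1% DMSO) pre-incubated 5 min at 37 °C with human liver microsomes (0.5 mg/mL, 10-donor pool) in 0.1 M phosphate pH 7.4. Reaction started with 1 mM NADPH. Samples at 0, 5, 15, 30 and 60 min, quenched in cold acetonitrile with labetalol, analysed by LC-MS/MS; n=3.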

SARS-CoV-2 [13] = experiment: Antiviral activity against SARS CoV-2 infected in African green monkey Vero E6 cells assessed as reduction in viral replication by plaque reduction assay; type: functional, organism-based; details: Severe acute respiratory syndrome coronavirus 2
[14] = Cytotoxicity against African green monkey Vero cells; type: toxicity, cell-based; details: chlorocebus sabaeus
SARS-CoV-2 [15] = experiment: Antiviral activity against SARS CoV-2 NL/2020; type: functional, organism-based; details: Severe acute respiratory syndrome coronavirus 2, NL/2020
[16] = molecular target: Replicase polyprotein 1ab (Severe acute respiratory syndrome coronavirus 2, UniProt P0DTD1); experiment: Binding affinity to NT650-labeled recombinant SARS CoV-2 MPro assessed as protein stability by measuring dissociation constant by MST analysis
Vero C1008 [17] = experiment: Cytotoxicity against African green monkey Vero E6 cells assessed as reduction in cell viability incubated for 72 hrs by Alamar blue assay; type: toxicity, cell-based; details: chlorocebus sabaeus, vero c1008, 72 h

Sequence of von Hippel-Lindau disease tumor suppressor-SARS-Cov-2 polyprotein (P40337 whole entry, other chains not shown): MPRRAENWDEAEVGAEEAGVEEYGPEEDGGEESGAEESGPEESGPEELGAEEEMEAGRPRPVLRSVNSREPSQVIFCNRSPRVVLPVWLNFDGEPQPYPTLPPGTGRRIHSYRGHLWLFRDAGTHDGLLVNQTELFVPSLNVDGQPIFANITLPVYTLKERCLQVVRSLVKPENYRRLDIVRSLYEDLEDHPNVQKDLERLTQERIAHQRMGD

COc1ccc2c(c1)c(CC(=O)N1CCN(CC(=O)N[C@H](C(=O)N3C[C@H](O)C[C@H]3C(=O)N[C@@H](C)c3ccc(-c4scnc4C)cc3)C(C)(C)C)CC1)c(C)n2C(=O)c1ccc(Cl)cc1
CC50 at 72 h [1]: > 125 µM | EC50 (SARS-CoV-2 [2]): 10.8 µM | CC50 at 72 h [3]: > 125 µM | EC50 (Human coronavirus OC43): 1.6 µM | EC50 (Human coronavirus 229E): 6.5 µM | Activity (HEK-293T): inactive | Activity (Vero C1008 [4]): inactive | Activity (MRC5 [5]): inactive | Activity (MRC5 [6]): inactive | EC50 (SARS-CoV-2 [7]): 0.89 µM | CC50 at 72 h [8]: > 125 µM | DC50 [9]: 1.34 µM | Kinetic_solubility [10]: Bld | remaining at 24 h, 1 µM [11]: > 70% | half-life [12]: > 1 h

COc1ccc2c(c1)c(CC(=O)NCCN1CCN(C(=O)CCC(=O)N[C@H](C(=O)N3C[C@@H](O)C[C@H]3C(=O)N[C@@H](C)c3ccc(-c4scnc4C)cc3)C(C)(C)C)CC1)c(C)n2C(=O)c1ccc(Cl)cc1
Activity (SARS-CoV-2 [13]): inactive

COc1ccc2c(c1)c(CC(=O)NCCCCCCC(=O)N[C@H](C(=O)N1C[C@H](O)C[C@H]1C(=O)N[C@@H](C)c1ccc(-c3scnc3C)cc1)C(C)(C)C)c(C)n2C(=O)c1ccc(Cl)cc1
CC50 at 72 h [1]: > 200 µM | CC50 at 72 h [3]: > 250 µM | Activity (HEK-293T): inactive | Activity (Vero C1008 [4]): inactive | Activity (MRC5 [5]): inactive | Activity (MRC5 [6]): inactive | Kinetic_solubility [10]: Bld

COc1ccc2c(c1)c(CC(=O)NCCCCCCNc1cc3c(cc1F)C(=O)N(C1CCC(=O)NC1=O)C3=O)c(C)n2C(=O)c1ccc(Cl)cc1 (stereo not drawn)
CC50 at 72 h [1]: > 125 µM | EC50 (SARS-CoV-2 [2]): > 25 µM

COc1ccc2c(c1)c(CC(=O)NCCCCNc1cc3c(cc1F)C(=O)N(C1CCC(=O)NC1=O)C3=O)c(C)n2C(=O)c1ccc(Cl)cc1 (stereo not drawn)
CC50 at 72 h [1]: > 125 µM | EC50 (SARS-CoV-2 [2]): > 25 µM

COc1ccc2c(c1)c(CC(=O)N1CCN(CCOCCOCC(=O)N[C@H](C(=O)N3C[C@H](O)C[C@H]3C(=O)N[C@@H](C)c3ccc(-c4scnc4C)cc3)C(C)(C)C)CC1)c(C)n2C(=O)c1ccc(Cl)cc1
CC50 at 72 h [1]: > 125 µM | EC50 (SARS-CoV-2 [2]): > 25 µM | CC50 at 72 h [3]: 22 µM | solubility kinetic at 1.5 h [10]: 7.7 µM (≈ 7.69 µg/mL)

COc1ccc2c(c1)c(CC(=O)NCCN1CCN(C(=O)CCC(=O)N[C@H](C(=O)N3C[C@H](O)C[C@H]3C(=O)N[C@@H](C)c3ccc(-c4scnc4C)cc3)C(C)(C)C)CC1)c(C)n2C(=O)c1ccc(Cl)cc1
CC50 at 72 h [1]: > 250 µM | Activity (HEK-293T): inactive | Activity (Vero C1008 [4]): inactive | Activity (MRC5 [5]): inactive | Activity (MRC5 [6]): inactive | solubility kinetic at 1.5 h [10]: 6 µM (≈ 5.97 µg/mL) | remaining at 24 h, 1 µM [11]: > 70% | half-life [12]: > 1 h

CC(C)(C)NC(=O)N[C@H](C(=O)N1C[C@H]2[C@@H]([C@H]1C(=O)NC(CC1CCC1)C(=O)C(N)=O)C2(C)C)C(C)(C)C (stereo partly drawn) [BOCEPREVIR]
CC50 [14]: > 500 µM | EC50 (SARS-CoV-2 [15]): 22 µM

COc1ccc2c(c1)c(CC(=O)N1CCN(CCCCCC(=O)N[C@H](C(=O)N3C[C@H](O)C[C@H]3C(=O)N[C@@H](C)c3ccc(-c4scnc4C)cc3)C(C)(C)C)CC1)c(C)n2C(=O)c1ccc(Cl)cc1
CC50 at 72 h [1]: > 125 µM | EC50 (SARS-CoV-2 [2]): > 25 µM | CC50 at 72 h [3]: 20 µM | Kinetic_solubility [10]: Bld

COc1ccc2c(c1)c(CC(=O)O)c(C)n2C(=O)c1ccc(Cl)cc1 [INDOMETHACIN]
Kd [16]: 129 µM

COc1ccc2c(c1)c(CC(=O)N1CCN(CC(=O)N[C@H](C(=O)N3C[C@@H](O)C[C@H]3C(=O)N[C@@H](C)c3ccc(-c4scnc4C)cc3)C(C)(C)C)CC1)c(C)n2C(=O)c1ccc(Cl)cc1
Activity (Vero C1008 [17]): Toxic

COc1ccc2c(c1)c(CC(=O)NCCCCCCCCCCNc1cc3c(cc1F)C(=O)N(C1CCC(=O)NC1=O)C3=O)c(C)n2C(=O)c1ccc(Cl)cc1 (stereo not drawn)
CC50 at 72 h [1]: > 125 µM | EC50 (SARS-CoV-2 [2]): > 25 µM

COc1ccc2c(c1)c(CC(=O)NCCN1CCN(CCOCCOCC(=O)N[C@H](C(=O)N3C[C@H](O)C[C@H]3C(=O)N[C@@H](C)c3ccc(-c4scnc4C)cc3)C(C)(C)C)CC1)c(C)n2C(=O)c1ccc(Cl)cc1
CC50 at 72 h [1]: > 125 µM | EC50 (SARS-CoV-2 [2]): > 25 µM | CC50 at 72 h [3]: 12.3 µM | solubility kinetic at 1.5 h [10]: 26 µM (≈ 27.1 µg/mL)

COc1ccc2c(c1)c(CC(=O)N1CCN(CCC(=O)N[C@H](C(=O)N3C[C@H](O)C[C@H]3C(=O)N[C@@H](C)c3ccc(-c4scnc4C)cc3)C(C)(C)C)CC1)c(C)n2C(=O)c1ccc(Cl)cc1
CC50 at 72 h [1]: > 125 µM | EC50 (SARS-CoV-2 [2]): > 25 µM | CC50 at 72 h [3]: 13.5 µM | Kinetic_solubility [10]: Bld

COc1ccc2c(c1)c(CC(=O)NCCCN1CCN(CCCNC(=O)CCC(=O)N[C@H](C(=O)N3C[C@H](O)C[C@H]3C(=O)N[C@@H](C)c3ccc(-c4scnc4C)cc3)C(C)(C)C)CC1)c(C)n2C(=O)c1ccc(Cl)cc1
CC50 at 72 h [1]: > 125 µM | EC50 (SARS-CoV-2 [2]): > 25 µM | CC50 at 72 h [3]: > 125 µM | EC50 (Human coronavirus OC43): 16 µM | EC50 (Human coronavirus 229E): > 25 µM | solubility kinetic at 1.5 h [10]: 9.4 µM (≈ 10 µg/mL)
